The list is not random: actives were taken first. Their share in the collection is about 3.4%.
AHR activator: AHR activators, primary screen, cell-based, luminescence, luciferase reporter, human; AID 2796, 2010; activation, % at 5 µM; 320,000 compounds, 2.5% hits; AHR-responsive luciferase reporter cells; in the data active = activation above about 47%;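 note: 0% = vehicle wells and 100% = reference agonist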
Target sequence (P35869 whole entry, looked up): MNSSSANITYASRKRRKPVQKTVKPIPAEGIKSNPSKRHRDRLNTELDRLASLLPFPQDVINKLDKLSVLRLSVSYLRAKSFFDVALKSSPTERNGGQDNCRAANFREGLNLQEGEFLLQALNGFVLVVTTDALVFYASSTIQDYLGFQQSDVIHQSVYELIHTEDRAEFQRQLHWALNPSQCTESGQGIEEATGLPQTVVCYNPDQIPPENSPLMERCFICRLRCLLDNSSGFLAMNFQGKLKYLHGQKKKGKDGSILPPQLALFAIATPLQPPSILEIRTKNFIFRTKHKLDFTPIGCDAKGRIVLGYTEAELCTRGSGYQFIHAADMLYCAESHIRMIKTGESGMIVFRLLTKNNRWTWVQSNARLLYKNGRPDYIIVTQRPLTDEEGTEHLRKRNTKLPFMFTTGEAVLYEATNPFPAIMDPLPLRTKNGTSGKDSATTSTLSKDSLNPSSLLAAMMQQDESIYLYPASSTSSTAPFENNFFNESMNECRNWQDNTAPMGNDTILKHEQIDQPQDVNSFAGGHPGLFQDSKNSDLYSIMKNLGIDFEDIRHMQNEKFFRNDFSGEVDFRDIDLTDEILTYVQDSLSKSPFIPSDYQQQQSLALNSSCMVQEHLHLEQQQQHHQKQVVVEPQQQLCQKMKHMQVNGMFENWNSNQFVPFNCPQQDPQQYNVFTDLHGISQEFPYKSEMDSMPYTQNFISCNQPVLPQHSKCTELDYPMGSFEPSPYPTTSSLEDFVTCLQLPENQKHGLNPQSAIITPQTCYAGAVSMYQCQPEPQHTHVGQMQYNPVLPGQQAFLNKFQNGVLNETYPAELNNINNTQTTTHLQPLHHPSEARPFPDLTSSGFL
PolyA inhibitor: polyadenylation inhibitors in yeast reporter cells, primary screen, luminescence, S. cerevisiae; 300,000 compounds, 0.02% hits; S. cerevisiae SKY197-pL101 polyadenylation reporter, beta-gal luminescence; efflux-impaired pdr1/pdr3 knockout yeast; score 100 = 6 SD above DMSO; activity score, % at 12 µM; AID 1875, 2009;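 active = lowest replicate activity score at least 50, where 100 means six control SD above control mean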;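 note: yeast exposed to compound for 9 h at 30 °C; higher score means more reporter readthrough which indicates perturbed polyadenylation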
Arrestin-AP2 inh: inhibitors of beta-arrestin/AP2 binding, primary screen, biochemical, GPCR trafficking, flow cytometry. FITC-arrestin peptide / GST-AP2 beads; AP2 beta2 appendage carries R879A mutation. inhibition, % at 10 µM. beta-arrestin 1 C-terminal peptide binding to AP2 beta2-adaptin appendage (human). 340,000 compounds, 0.31% hits;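 active = inhibition above a set limit, near 3 SD of compounds lacking own fluorescence, cut at about 54% in these data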;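 note: plate controls were DMSO wells for no effect and 5 µM unlabelled arrestin peptide for full effect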
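System: GST-tagged AP2 beta2-adaptin appendage (R879A) on 4 µm glutathione beads / Reagent: FITC-arrestin peptide, 50 nM / Detection: HyperCyt-sampled flow cytometry, FL1 channel, ex 488/em 535 nm / Timing: 12 min plus 1 h, RT / Buffer or medium: PBS plus Tween 20 (0.05%) and BSA (0.1%)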
APOBEC3G inh: APOBEC3G DNA deaminase inhibitors, primary screen, biochemical, fluorescence, single-stranded DNA substrate, uHTS; DNA dC->dU-editing enzyme APOBEC-3G (Homo sapiens), Q9HC16; recombinant A3G, ssDNA deamination FAM/TAMRA fluorescence; inhibition, % at 20 µM; 330,000 compounds, 0.28% hits; AID 493012, 2011;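 active = inhibition of at least 40% at 20 µM, with no more than 30% in the related APOBEC3A deaminase screen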;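 note: plate controls were DMSO wells with A3G for no effect and wells lacking A3G enzyme for full effect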
APOBEC3A inh: APOBEC3A ssDNA deaminase inhibitors, primary screen, selectivity assay for APOBEC3G inhibitor project, biochemical, FAM/TAMRA oligo cleavage fluorescence. DNA dC->dU-editing enzyme APOBEC-3A (Homo sapiens), P31941. recombinant A3A, FAM/TAMRA ssDNA deamination fluorescence. inhibition, % at 20 µM. 330,000 compounds, 0.41% hits. AID 493011, 2011;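 active = at least 40% inhibition at 20 µM here, with at most 30% in a related deaminase screen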;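 note: plate controls were A3A with DMSO for no effect and wells lacking A3A enzyme for full effect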
UCH37 inh: inhibitors of human UCH37 deubiquitinase, primary screen, biochemical, Ub-AMC cleavage, fluorescence; purified proteasome/UCH37; inhibition, % (concentration not given with the values); 330,000 compounds, 0.33% hits;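 active = mean inhibition over replicate wells above about 20%, limit read from the data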;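 note: 0% = compound-free wells with enzyme and 100% = wells lacking proteasome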
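System: Proteasome-associated human UCH37 deubiquitinase; Input: 0.15 nM proteasome in added enzyme buffer; Also added: Ub-AMC substrate from 1 µM stock; Incubation: 30 min compound-proteasome preincubation then 25 min substrate reaction, room temperature; Detection: fluorescence, ex 355 nm, em 460 nm; Read-out: % inhibition of Ub-AMC cleavage fluorescence; Benchmarks: no-proteasome and no-compound wells.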
* marks the source's active call; other numbers are inactive results.

For O=C(CNC1CCCCC1)Nc1ccc([N+](=O)[O-])cc1C(=O)Nc1ccccc1F the results were AHR activator 48*, PolyA inhibitor -13, Arrestin-AP2 inh -5, APOBEC3G inh -5, APOBEC3A inh 1 and UCH37 inh -1.
Screening Cc1nc(-c2ccccc2)nc2[nH]c(-c3ccccc3)cc(=O)c12 returned AHR activator 69*, PolyA inhibitor -8, Arrestin-AP2 inh 9, APOBEC3G inh 0, APOBEC3A inh 0 and UCH37 inh 3.
For O=C(NCc1nc2ncc(Br)cc2[nH]1)c1ccccc1 the results were AHR activator 78*, PolyA inhibitor 14, Arrestin-AP2 inh -9, APOBEC3G inh 6, APOBEC3A inh -2 and UCH37 inh 1.
For CCOC(=O)NN=C/C(Cl)=C/c1ccccc1 the results were UCH37 inh 3.
`Cc1nc(NC(=O)CSc2nnnn2C)sc1C` gave AHR activator 24, PolyA inhibitor 17, Arrestin-AP2 inh -1, APOBEC3G inh 0, APOBEC3A inh 2 and UCH37 inh 3.
C#Cc1ccc([C@H]2C=C(C(=O)OCC=C)O[C@@H](OCCCCO)C2)cc1 was read as AHR activator 49*, PolyA inhibitor 6, Arrestin-AP2 inh -21, APOBEC3G inh -1, APOBEC3A inh 1 and UCH37 inh 0.
Screening Cn1c(=O)c2c(SCc3cccnc3)nc(C3CC3)nc2n(C)c1=O returned AHR activator 75*, PolyA inhibitor 19, Arrestin-AP2 inh 23, APOBEC3G inh -2, APOBEC3A inh 3 and UCH37 inh 1.
Cn1c2ccc(Br)cc2c2nnc(SCC(=O)O)nc21 was read as AHR activator 54*, PolyA inhibitor 18, Arrestin-AP2 inh 4, APOBEC3G inh -1, APOBEC3A inh -1 and UCH37 inh 9.
For O=C(NN=C(Cc1ncc[nH]1)c1ccccc1)c1ccncc1 the results were UCH37 inh -1.
Cc1cccc2c1[nH]c1nc(N/N=C\c3ccco3)nnc12 was read as AHR activator 79*, PolyA inhibitor 9, APOBEC3G inh 5 and APOBEC3A inh 4.
Screening O=C(C=NO)NCCCN1CCCCCC1 returned UCH37 inh 0.
O=[N+]([O-])c1ccc(-c2ccc(C=NNc3nc(NCc4ccccc4)nc(N4CCOCC4)n3)o2)cc1 was read as UCH37 inh 5.
`O=[N+]([O-])c1cc(-c2nc(-c3ccncc3)no2)ccc1Cl` gave AHR activator 6, PolyA inhibitor -72, Arrestin-AP2 inh -3, APOBEC3G inh -10, APOBEC3A inh -4 and UCH37 inh 0.
Screening COc1ccc(CNC(=O)CC(C)=NNC(=O)c2ccccc2OC)cc1 returned UCH37 inh 0.
For O=C(Nc1cccc(-c2cn3cccnc3n2)c1)c1ccc(Br)o1 the results were AHR activator 72*, PolyA inhibitor -5, Arrestin-AP2 inh 2, APOBEC3G inh -3, APOBEC3A inh -6 and UCH37 inh -441.
For O=C1c2ccccc2C(=O)C1c1nccc2ccccc12 the results were AHR activator 51*, PolyA inhibitor -15, Arrestin-AP2 inh 41, APOBEC3G inh -6, APOBEC3A inh 3 and UCH37 inh 0.
Screening Cn1ncc(C#N)c1N=CN1CCCC1 returned UCH37 inh 5.
`O=C(NN=Cc1cc(Br)c(Br)o1)c1cncc(Br)c1` gave UCH37 inh 6.
For CCn1c(C)cc(/C=C2\NC(=O)N(Cc3ccccc3)C2=O)c1C the results were AHR activator 70*, PolyA inhibitor -20, Arrestin-AP2 inh 5, APOBEC3G inh 2, APOBEC3A inh 3 and UCH37 inh -5.
Screening O=C(Cc1ccccc1)NN=Cc1cccc([N+](=O)[O-])c1 returned UCH37 inh 1.
For COc1ccccc1Nc1cc(C(=O)N2CCc3ccccc3C2)c2ccccc2n1 the results were AHR activator 64*, PolyA inhibitor 8, APOBEC3G inh -7, APOBEC3A inh -2 and UCH37 inh -30.
O=C(CN1CC(=O)Oc2ccccc21)OCC(=O)c1ccccc1 was read as AHR activator 5, PolyA inhibitor -8, Arrestin-AP2 inh 1, APOBEC3G inh -3, APOBEC3A inh 0 and UCH37 inh 3.
Oc1ccc(/C=N/Nc2ccc3ccccc3c2)c(O)c1 was read as AHR activator 61*, PolyA inhibitor 2, Arrestin-AP2 inh 8, APOBEC3G inh 3 and APOBEC3A inh -5.
`O=[N+]([O-])c1cccc(C=NNc2nc(C(Cl)(Cl)Cl)nc3ccccc23)c1` gave UCH37 inh 5.
`O=C(O)c1ccc(Cl)cc1Nc1nc2cc(Cl)ccc2o1` gave AHR activator 59*, PolyA inhibitor -11, Arrestin-AP2 inh -6 and UCH37 inh -3.
Screening O=C(Cc1csc(N2CCOCC2)n1)NN=Cc1ccc(Cl)cc1Cl returned UCH37 inh 2.
`OC(COc1ccc2ccccc2c1)Cn1ccnc1` (configuration not stated) gave AHR activator 28, PolyA inhibitor 5, Arrestin-AP2 inh -4, APOBEC3G inh -10, APOBEC3A inh -5 and UCH37 inh -3.
O=C(C[n+]1ccc(C=NO)cc1)N1CCCCC1 was read as UCH37 inh 7.
COc1ccccc1-n1c(SC(C)C(=O)NCC2CCCO2)nc2cc(Cl)ccc2c1=O (configuration not stated) was read as AHR activator 59*, PolyA inhibitor -15, Arrestin-AP2 inh -20, APOBEC3G inh -12, APOBEC3A inh -3 and UCH37 inh -2.
For O=C(NNc1nc2cc3c(cc2s1)OCO3)c1ccccc1 the results were AHR activator 61*, PolyA inhibitor -6, Arrestin-AP2 inh -7, APOBEC3G inh -6, APOBEC3A inh -2 and UCH37 inh 6.
